Screening results (PubChem BioAssay)
eLon inh – inhibits E. coli Lon protease; P0A9M0; purified E. coli Lon protease, fluorescence polarization; inhibition, % at 7.94 µM; 360,000 tested, 0.42% active; AID 602123; in the data active = inhibition above about 13%, passing the limit was not always enough;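 also: 0% = enzyme with probe and DMSO and 100% = no enzyme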
PRMT1 FP inh – PRMT1 (human) inhibition, primary screen. recombinant PRMT1, activity-based probe fluorescence polarization. inhibition, % at 2.79 µM. 370,000 tested, 1.3% active. AID 652257;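 active = inhibition above about 21% made by adding two undisclosed values, limit read from the data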
Target sequence (Q99873 whole entry, looked up): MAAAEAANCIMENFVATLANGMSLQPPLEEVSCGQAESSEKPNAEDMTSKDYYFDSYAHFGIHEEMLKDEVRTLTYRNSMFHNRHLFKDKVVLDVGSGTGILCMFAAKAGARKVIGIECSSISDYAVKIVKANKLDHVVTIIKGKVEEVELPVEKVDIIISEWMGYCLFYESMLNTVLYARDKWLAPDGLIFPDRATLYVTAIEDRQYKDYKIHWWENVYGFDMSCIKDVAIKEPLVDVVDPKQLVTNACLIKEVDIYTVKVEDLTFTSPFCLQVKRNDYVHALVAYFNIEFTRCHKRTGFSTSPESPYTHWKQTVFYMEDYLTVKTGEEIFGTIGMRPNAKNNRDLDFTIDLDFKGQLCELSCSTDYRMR
PAD4 inh – PAD4 (human) enzyme inhibition; Q9UM07; recombinant PAD4, RCA probe fluorescence polarization; inhibition, % at 6.36 µM; 330,000 tested, 0.41% active;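 active = percent inhibition above a cutoff equal to the mean of all tested compounds plus 3 SD, cut at about 15% in these data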;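 also: 0% = PAD4 with RCA probe and DMSO and 100% = probe without PAD4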
TDP2 inh – TDP2 (human) inhibition, absorbance primary screen | O95551 | recombinant TDP2, T5PNP hydrolysis, p-nitrophenol absorbance 415 nm | inhibition, % at 12.8 µM | 370,000 tested, 0.34% active;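 active = inhibition above the mean of all tested compounds plus 3 SD, set per campaign, cut at about 25% in these data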;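 also: 0% = DMSO with enzyme and 100% = buffer with substrate but no TDP2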
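System – recombinant human TDP2 · Quantity – TDP2 enzyme at 120 nM final · Doses – single concentration, 12.8 µM nominal, with 1% DMSO · Incubation – 2 h at 37 °C · Measured by – epi absorbance of p-nitrophenol freed from T5PNP by hydrolysis · Read-out – % inhibition relative to enzyme-containing and enzyme-free wells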
GSTO1 inh – counter-screen for RBBP9 inhibitors: inhibitors of human GSTO1. inhibition, % at 5.96 µM. 300,000 tested, 1.1% active. AID 1974. recombinant GSTO1, activity-based probe fluorescence polarization;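 active = inhibition above the campaign mean inhibition plus 3 SD, cut at about 35% in these data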;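 also: 0% = GSTO1-1 with DMSO and 100% = wells lacking GSTO1-1 enzyme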
Target sequence (P78417 whole entry, looked up): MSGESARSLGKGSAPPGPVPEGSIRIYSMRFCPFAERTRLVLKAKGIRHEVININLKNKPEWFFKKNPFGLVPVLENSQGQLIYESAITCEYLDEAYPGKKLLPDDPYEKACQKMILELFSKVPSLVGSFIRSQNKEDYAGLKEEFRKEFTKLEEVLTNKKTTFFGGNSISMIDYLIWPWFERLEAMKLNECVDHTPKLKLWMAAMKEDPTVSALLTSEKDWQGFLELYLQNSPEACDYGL
GSTO1 inh conf – GSTO1 (human) inhibition, confirmation; shares compounds with GSTO1 inh; recombinant GSTO1, probe fluorescence polarization; inhibition, % at 5.96 µM; 2,400 tested, 54% active; AID 2176;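 active = inhibition above the primary screen's cutoff, its mean inhibition plus 3 SD, cut at about 35% in these data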;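 also: loss of polarization as inhibitors block binding of rhodamine sulfonate ester activity probe; 0% = GSTO1 with DMSO and 100% = wells lacking GSTO1 enzyme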
GSTO1 ABPP inh – blocks recombinant human glutathione S-transferase omega 1. shares compounds with GSTO1 inh. recombinant GSTO1, gel ABPP SE-Rh probe fluorescence. inhibition, % at 1 µM. 130 tested, 30% active. AID 463110;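 active = inhibition of the enzyme GSTO1 above about 75%, limit read from the data; inactive = inhibition below that limit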
Starred values were filed as active, the others as inactive; . = no result shown. This is a sample that favours compounds with a hit; in the whole collection about 2.5% have one here.

SMILES	eLon inh	PRMT1 FP inh	PAD4 inh	TDP2 inh	GSTO1 inh	GSTO1 inh conf	others
Cc1ccc(-n2nc3ccc(N)cc3n2)cc1Cl	4	5	3	15	44*	8
Oc1ccc(N=Cc2ccc(OCc3ccccc3)cc2)cc1	9	36*	6	23	86*	7
Cc1ccc(C(=O)NCc2ccc(F)cc2)s1	4	-1	2	7	2	.
CC(C)(C)N=C1SCC(C)(/C=N/O)S1 (stereo unspecified)	0	-2	1	7	42*	9
COc1ccccc1CNC(=O)NNC(=O)CCn1nc(C)c([N+](=O)[O-])c1C	.	0	.	-1	.	.
CC1(OC(=O)C2CCCC2)C(=O)C=C2C=C(c3ccsc3)N(C3CCCCC3)C=C2C1=O (stereo unspecified)	14	2	-5	10	43*	18
O=C(OCC(=O)N1CCCCC1)c1cc(NS(=O)(=O)c2ccc(Cl)c([N+](=O)[O-])c2)ccc1O	2	1	-6	1	51*	56*
CCNC(=O)COC(=O)c1cc(-c2ccco2)nc2ccccc12	6	38*	3	2	41*	8
O=C(NC1CCCCC1)C(c1cccnc1)N(C(=O)CCl)c1ccccc1Cl (stereo unspecified)	0	0	-2	4	88*	83*	GSTO1 ABPP inh=40
CCC1(C)NC(=O)N(CC(=O)Nc2sc3c(c2C(=O)OC)CCCCC3)C1=O (stereo unspecified)	-13	0	-2	-26	7	.
Cc1c(Br)c(O)c(Br)c(O)c1/C=N/n1c(-c2ccccc2)n[nH]c1=S	2	.	1	.	58*	35*
COC(=O)[C@@]1(Sc2ccccc2)CC(=O)N[C@@H]1c1ccccc1	-1	4	.	-6	.	.
C#CC(=O)N(c1cc(OC)ccc1OC)C(C(=O)NC1CCCC1)c1cccs1 (stereo unspecified)	-16	.	0	.	65*	68*
O=c1[nH]c2ccccc2c2oc(CCl)nc12	-1	21*	-2	3	87*	99*	GSTO1 ABPP inh=69
COc1cccc2c1NC(C(=O)O)C1CC=CC21 (stereo unspecified)	-12	.	1	.	61*	46*
O=C(O)c1cccc(N/N=C(\N=Nc2ccccc2)c2ccccc2)c1	4	3	1	-3	21	.
CNc1ncnc2c1ncn2[C@H]1CN(Cc2ccncc2)C[C@@H](CO)O1	3	-1	.	-12	.	.
CC(C)CC(NS(=O)(=O)c1cccc(C(=O)O)c1)C(=O)O (stereo unspecified)	-6	4	3	11	51*	3
CCC1CCCCN1C(=O)C(=O)c1cn(CC(=O)N(CC)CC)c2ccccc12 (stereo unspecified)	-1	-2	3	-7	40*	5
O=C1/C(=N\S(=O)(=O)c2cccs2)C([n+]2ccc(CCCc3ccccc3)cc2)=C([O-])c2ccccc21	-3	2	1	-3	79*	84*
Cc1[nH]n(-c2ccccc2)c(=O)c1C=NCCc1ccccc1	-12	-3	-1	-6	2	.
CCOC(=O)c1sc(N(Cc2ccccc2)C(=O)CCl)nc1C	-2	22*	5	1	84*	92*
Cc1onc(-c2ccccc2)c1C(=O)NNC(=O)c1ccccc1O	4	8	2	-7	47*	6
CN1C[C@@H]2[C@@H]3C(=O)N(Cc4ccccc4)C(=O)[C@@H]3[C@](Cc3ccccc3)(C1=O)N2C(=O)c1ccc(Br)cc1	5	-2	.	-5	.	.
CCS(=O)(=O)NCc1ccc2[nH]c3c(c2c1)CCCC3	.	.	-15	.	46*	60*
SMILES	eLon inh	PRMT1 FP inh	PAD4 inh	TDP2 inh	GSTO1 inh	GSTO1 inh conf	others
Oc1ccc(O)c(-c2cnns2)c1	19	15	0	6	89*	-5
Cc1nnc(SCC(=O)Nc2cc(S(=O)(=O)N3CCOCC3)ccc2C)s1	2	0	.	-5	.	.
Cc1ccc(C=C2C(Cl)=C(Cl)C(Cl)=C2Cl)cc1	.	.	2	.	45*	15
C/C(=N\Nc1cccc2cccnc12)c1ccc[nH]1	-24	6	-2	-11	47*	3
CC1(O)C(=O)C=C2C=C(c3ccsc3)OC=C2C1=O (stereo unspecified)	.	.	1	.	46*	25
O=C(CSc1nnnn1-c1ccc2c(c1)OCCO2)N1CCc2ccccc21	-11	0	-4	-10	-2	.
CCCCC[n+]1ccn(C2=C([O-])c3ccccc3C(=O)/C2=N\S(=O)(=O)c2ccc(Br)cc2)c1	3	-4	-14	-1	47*	33
COc1ccc(-c2oc(NC(=O)CCl)c(C#N)c2-c2ccc(OC)cc2)cc1	4	0	14	-10	76*	86*
O=C(OCc1ccc(F)cc1)c1ccc2c(c1)-c1ccccc1C2=O	-2	1	1	1	-3	.
CN(Cc1c(O)ccc2c1oc(=O)c1ccccc12)C1CCCCC1	-11	8	0	-12	46*	42*
Cc1ccccc1CNC1CCCCC1	-10	-2	7	-11	0	.
CCCCC[n+]1ccn(C2=C([O-])c3ccccc3C(=O)/C2=N\S(=O)(=O)c2ccccc2)c1	-4	-4	-9	8	75*	59*
CN(C)S(=O)(=O)c1ccc2nc(COCc3nc4ccc(S(=O)(=O)N(C)C)cc4[nH]3)[nH]c2c1	.	-5	.	-4	.	.
COc1ccc(OC)c(C(=O)Nc2ccc3[nH]ccc3c2)c1	-1	-1	5	17	2	.
C[C@@H]1CCN(C2CC2)S(=O)(=O)c2c(cccc2N2CC[C@@H](N(C)C)C2)O1	.	0	.	8	.	.
COC(=O)CCCC1=CC2=C(c3ccccc3)C(=O)C(C)(OC(=O)C3CCCC3)C(=O)C2=CN1Cc1ccc(OC)cc1 (stereo unspecified)	-15	-2	-3	7	41*	10
COc1ccc(N/N=C(C)/C(=N/O)C(=O)Nc2ccccc2)cc1	-4	3	-3	2	40*	15
CC(=O)c1ccc(-n2c(CCC(=O)O)ccc2-c2ccccc2)cc1	-3	2	1	9	1	.
Nc1nc2cc3c(cc2cc1C(=O)NCc1cccnc1)OCO3	.	5	.	-6	.	.
CCOc1ccc(/C(O)=C2\C(=O)C(=O)N(c3ccccn3)C2c2ccccc2F)c(C)c1 (stereo unspecified)	-12	-3	.	0	.	.
CCOc1ccc(N=C2NC(=O)S/C2=C\c2ccc(Cl)cc2)cc1	1	-1	-4	3	6	.
CCCCC1=CC2=CC(=O)C(C)(O)C(=O)C2=CO1 (stereo unspecified)	.	.	-5	.	25	.
